Data: ChEMBL document CHEMBL3593186, “Synthesis, β-hematin inhibition studies and antimalarial evaluation of dehydroxy isotebuquine derivatives against Plasmodium berghei” (Bioorg Med Chem, 2015)

Legend:
[1] = Inhibition of haemozoin formation using hemin chloride assessed as beta-hematin formation at 5 to 100 uM after 48 hrs; assay type: physicochemical
Procedure, shortened: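 Hemin chloride (4 mM in DMSO) was mixed with compound in DMSO at 100–5 µM, in triplicate. Water or DMSO served as controls. β-Hematin formation was started with 0.2 M acetate buffer, pH 4.4, and run for 48 h at 37 °C. The pellet was washed with DMSO, dissolved in 0.2 N NaOH, diluted 1:2 in 0.1 N NaOH and read at 405 nm, giving % inhibition of haemozoin formation.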

Plasmodium berghei [2] = experiment: Antimalarial activity against chloroquine susceptible Plasmodium berghei ANKA infected in Balb-C mouse assessed as host survival days at 20 mg/kg, ip qd for 4 days (reference value: 6.80 +/- 0.70 days); assay type: functional
Plasmodium berghei [3] = experiment: Antimalarial activity against chloroquine susceptible Plasmodium berghei ANKA infected in Balb-C mouse assessed as reduction of parasitemia at 20 mg/kg, ip qd for 4 days by Giemsa staining (reference value: 65.20 +/- 2.58%); assay type: functional; set-up: scale not given: the % may be the effect or the level left
Plasmodium berghei [4] = experiment: Antimalarial activity against chloroquine susceptible Plasmodium berghei ANKA infected in Balb-C mouse assessed as reduction of parasitemia at 25 mg/kg, ip qd for 4 days by Giemsa staining (reference value: 65.20 +/- 2.58%); assay type: functional
Plasmodium berghei [5] = experiment: Antimalarial activity against chloroquine susceptible Plasmodium berghei ANKA infected in Balb-C mouse assessed as host survival days at 25 mg/kg, ip qd for 4 days (reference value: 6.80 +/- 0.70 days); assay type: functional
Mus musculus = experiment: Toxicity in chloroquine susceptible Plasmodium berghei ANKA infected Balb-C mouse at 20 mg/kg, ip qd for 4 days; assay type: organism-based; conditions: in vivo, 96 h

Compound | inhibition (INH) [1] | Survival (Plasmodium berghei [2]) | Activity (Plasmodium berghei [3]) | Parasitemia (Plasmodium berghei [4]) | Survival (Plasmodium berghei [5]) | Activity (Mus musculus)
Cl.Clc1ccc(-c2cc(Nc3ccnc4cc(Cl)ccc34)ccc2CN2CCCCC2)cc1 | 97.21% | 26 days | 7.3% |  |  | 
CCN(CC)CCCC(C)Nc1ccnc2cc(Cl)ccc12 (stereo unspecified) [CHLOROQUINE] | 98.57% |  |  | 0.6% | 29.4 days | 
Cl.Clc1ccc2c(Nc3ccc(CN4CCCCC4)c(-c4ccccc4)c3)ccnc2c1 | 97.08% | 28.4 days | 1.8% |  |  | Non-toxic
Cl.Clc1ccc2c(Nc3ccc(CN4CCOCC4)c(-c4ccccc4)c3)ccnc2c1 | 98.04% | 23.2 days | 6.5% |  |  | 
Cl.Clc1ccc(-c2cc(Nc3ccnc4cc(Cl)ccc34)ccc2CN2CCOCC2)cc1 | 2.03% |  |  |  |  | 
Cl.Clc1ccc(-c2cc(Nc3ccnc4cc(Cl)ccc34)ccc2CN2CCCC2)cc1 | 97.25% | 27.3 days | 2% |  |  | Non-toxic
CCN(CC)Cc1ccc(Nc2ccnc3cc(Cl)ccc23)cc1-c1ccccc1.Cl | 98.45% | 25.2 days | 3.2% |  |  | 
Cl.Clc1ccc2c(Nc3ccc(CN4CCCC4)c(-c4ccccc4)c3)ccnc2c1 | 98.49% | 28.6 days | 2.1% |  |  | Non-toxic
CN1CCN(Cc2ccc(Nc3ccnc4cc(Cl)ccc34)cc2-c2ccc(Cl)cc2)CC1.Cl | 1.61% |  |  |  |  | 
